One block for each compound: values may come before it. *1 amine or outer side, *2 acyl side, *3 side chain or, on linkers, in order; H or OH if unused. Where a SMILES comes first, the peptide text is derived from it. [ ]: non-standard residue; d: D form. X2 = NCCCCNC(=O)/N=C(\N)NCCC[C@H](N[*:1])C(=O)[*:2]
Experiments:
[1] = biological target: Neurotensin receptor type 1 (Homo sapiens, UniProt P30989); assay: Displacement of [3H]-{Nomega-[N-(4-propanoylaminobutyl)aminocarbonyl]}Arg-Arg-ProTyr-Ile-Leu-OH Tris(hydrotrifluoroacetate) from NTSR1 in human HT-29 cells after 2 hrs by liquid scintillation counting; assay type: cell-based
[2] = Chemical stability of compound at 120 uM at pH 7 at 21 degC after 24 to 48 hrs by reversed-phase HPLC analysis; assay type: physicochemical; settings: buffer, pH 7, 120 µM
How it was run: (§1)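 Peptide incubated in phosphate buffer (PBS), pH 7.0, 21 °C, for 24 or 48 h. Remaining intact peptide assessed by reversed-phase HPLC chromatograms.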

[3] = Chemical stability of compound at 150 uM at pH 7 at 21 degC after 24 to 48 hrs by reversed-phase HPLC analysis; assay type: physicochemical; settings: buffer, pH 7, 150 µM
How it was run: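 Peptide incubated in phosphate buffer (PBS), pH 7.0, 21 °C, for 24 or 48 h. Remaining intact peptide assessed from reversed-phase HPLC chromatograms.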

[4] = Drug degradation in human HT-29 cells at 50 uM after 2 hrs by reversed-phase HPLC analysis; assay type: ADME, cell-based; settings: read-out: Drug degradation
How it was run: (§2)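 Stability tested under binding-assay conditions for up to 6 h: AT1 ligands with CHO-hAT1 cells and NTSR1 ligands with HT-29 cells. Samples analysed by reversed-phase HPLC chromatography.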

[5] = Drug degradation in CHO cells expressing human AT1 receptor at 50 uM after 2 hrs by reversed-phase HPLC analysis; assay type: ADME, cell-based, Cricetulus griseus; settings: chinese hamster, read-out: Drug degradation; how it was run: as §2
[6] = biological target: T1, Type-1 angiotensin II receptor (Homo sapiens, UniProt P30556); assay: Displacement of [3H]-Asp-{Nomega-[N-(4-propanoylaminobutyl)aminocarbonyl]}Arg-ValTyr-Ile-His-Pro-Phe-OH Tris(hydrotrifluoroacetate) from human AT1 receptor transfected in CHO cells co-expressing Galpha16-mtAEQ after 2 hrs by liquid scintillation counting; assay type: cell-based
T1 sequence (P30556 whole entry): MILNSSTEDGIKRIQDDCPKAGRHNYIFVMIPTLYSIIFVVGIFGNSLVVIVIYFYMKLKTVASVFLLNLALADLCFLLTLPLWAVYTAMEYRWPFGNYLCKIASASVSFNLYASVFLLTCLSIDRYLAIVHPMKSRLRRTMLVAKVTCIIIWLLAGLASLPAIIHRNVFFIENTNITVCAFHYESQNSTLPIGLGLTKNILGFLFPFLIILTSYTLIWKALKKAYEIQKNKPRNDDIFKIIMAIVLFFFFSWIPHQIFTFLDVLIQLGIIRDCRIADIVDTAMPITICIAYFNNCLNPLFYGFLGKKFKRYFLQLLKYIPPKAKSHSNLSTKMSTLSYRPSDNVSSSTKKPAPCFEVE

[7] = Chemical stability of compound at 200 uM at pH 7 at 21 degC after 24 to 48 hrs by reversed-phase HPLC analysis; assay type: physicochemical; settings: buffer, pH 7, 200 µM; how it was run: as §1
[8] = biological target: T1, Type-1 angiotensin II receptor; assay: Agonist activity at human AT1 receptor transfected in CHO cells co-expressing Galpha16-mtAEQ assessed as induction of intracellular Ca2+ mobilization by bioluminescence assay; assay type: functional, cell-based

Sequence of Neurotensin receptor type 1 (P30989 whole entry): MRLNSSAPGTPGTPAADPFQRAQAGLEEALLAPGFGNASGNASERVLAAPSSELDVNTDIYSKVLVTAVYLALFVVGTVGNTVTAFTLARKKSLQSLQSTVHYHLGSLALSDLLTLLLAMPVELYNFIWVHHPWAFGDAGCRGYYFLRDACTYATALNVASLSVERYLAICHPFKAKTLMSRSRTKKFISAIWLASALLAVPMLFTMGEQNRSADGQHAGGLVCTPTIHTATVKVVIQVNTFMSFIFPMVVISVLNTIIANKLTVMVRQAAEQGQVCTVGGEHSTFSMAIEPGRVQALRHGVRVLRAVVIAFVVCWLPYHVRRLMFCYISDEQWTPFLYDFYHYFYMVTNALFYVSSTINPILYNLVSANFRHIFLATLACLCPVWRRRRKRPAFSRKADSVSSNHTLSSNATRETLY

IC50 [1]: 3.16 nM | Ki [1]: 1.1 nM
SMILES: COc1cccc(OC)c1-c1cc(C(=O)NC2(C(=O)O)C3CC4CC(C3)CC2C4)nn1-c1ccc(C(=O)N(C)CCCN(C)C)cc1C(C)C (stereo not drawn)

SMILES: CC[C@H](C)[C@H](NC(=O)[C@H](Cc1ccc(O)cc1)NC(=O)[C@@H](NC(=O)[C@H](CCCN/C(N)=N/C(=O)NCCCCNC(=O)CCCCC[n+]1cc(S(=O)(=O)[O-])ccc1/C=C/c1cc2ccc(N(CC)CC)cc2oc1=O)NC(=O)[C@@H](N)CC(=O)O)C(C)C)C(=O)N[C@@H](Cc1cnc[nH]1)C(=O)N1CCC[C@H]1C(=O)N[C@@H](Cc1ccccc1)C(=O)O.O=C(O)C(F)(F)F.O=C(O)C(F)(F)F.O=C(O)C(F)(F)F
Stability [2]: Stable

SMILES: CC[C@H](C)[C@H](NC(=O)[C@H](Cc1ccc(O)cc1)NC(=O)[C@@H]1CCCN1C(=O)[C@H](CCCNC(=N)N)NC(=O)[C@@H](N)CCCN/C(N)=N/C(=O)NCCCCNC(=O)CCCCC[n+]1cc(S(=O)(=O)[O-])ccc1/C=C/c1cc2ccc(N(CC)CC)cc2oc1=O)C(=O)N[C@@H](CC(C)C)C(=O)O.O=C(O)C(F)(F)F.O=C(O)C(F)(F)F.O=C(O)C(F)(F)F
Stability [3]: Stable

metabolised at 2 h, 50 µM [4]: < 5.5%
SMILES: CCC(=O)NCCOCCOCCNC(=O)/N=C(\N)NCCC[C@H](N)C(=O)N[C@@H](CCCNC(=N)N)C(=O)N1CCC[C@H]1C(=O)N[C@@H](Cc1ccc(O)cc1)C(=O)N[C@H](C(=O)N[C@@H](CC(C)C)C(=O)O)[C@@H](C)CC

metabolised at 2 h, 50 µM [5]: < 5.5%
SMILES: CCC(=O)NCCOCCOCCNC(=O)/N=C(\N)NCCC[C@H](NC(=O)[C@@H](N)CC(=O)O)C(=O)N[C@H](C(=O)N[C@@H](Cc1ccc(O)cc1)C(=O)N[C@H](C(=O)N[C@@H](Cc1cnc[nH]1)C(=O)N1CCC[C@H]1C(=O)N[C@@H](Cc1ccccc1)C(=O)O)[C@@H](C)CC)C(C)C

metabolised at 2 h, 50 µM [4]: < 5.5%
SMILES: CC[C@H](C)[C@H](NC(=O)[C@H](Cc1ccc(O)cc1)NC(=O)[C@@H]1CCCN1C(=O)[C@H](CCCNC(=N)N)NC(=O)[C@@H](N)CCCNC(=N)N)C(=O)N[C@@H](CC(C)C)C(=O)O

SMILES: CC[C@H](C)[C@H](NC(=O)[C@H](Cc1ccc(O)cc1)NC(=O)[C@@H]1CCCN1C(=O)[C@H](CCCNC(=N)N)NC(=O)[C@@H](N)CCCN/C(N)=N/C(=O)NCCCCNC(=O)CCCCCN1\C(=C/C=C/C=C/C2=[N+](C)c3ccccc3C2(C)C)C(C)(C)c2ccccc21)C(=O)N[C@@H](CC(C)C)C(=O)O.O=C(O)C(F)(F)F.O=C(O)C(F)(F)F.O=C(O)C(F)(F)F.O=C(O)C(F)(F)F.[Br-]
Stability [3]: Stable

SMILES: CC[C@H](C)[C@H](NC(=O)[C@H](Cc1ccc(O)cc1)NC(=O)[C@@H](NC(=O)[C@H](CCCN/C(N)=N/C(=O)NCCCCNC(=O)CCCCCN1\C(=C/C=C/C=C/C2=[N+](C)c3ccccc3C2(C)C)C(C)(C)c2ccccc21)NC(=O)[C@@H](N)CC(=O)O)C(C)C)C(=O)N[C@@H](Cc1cnc[nH]1)C(=O)N1CCC[C@H]1C(=O)N[C@@H](Cc1ccccc1)C(=O)O.O=C(O)C(F)(F)F.O=C(O)C(F)(F)F.O=C(O)C(F)(F)F.O=C(O)C(F)(F)F.[Br-]
Stability [2]: Stable

SMILES: CC[C@H](C)[C@H](NC(=O)[C@H](Cc1ccc(O)cc1)NC(=O)[C@@H](NC(=O)[C@H](CCCN/C(N)=N/C(=O)NCCCCN)NC(=O)[C@@H](N)CC(=O)O)C(C)C)C(=O)N[C@@H](Cc1cnc[nH]1)C(=O)N1CCC[C@H]1C(=O)N[C@@H](Cc1ccccc1)C(=O)O.O=C(O)C(F)(F)F.O=C(O)C(F)(F)F.O=C(O)C(F)(F)F.O=C(O)C(F)(F)F (H-D[X2]VYIHPF-OH)
IC50 [6]: 6.17 nM | Ki [6]: 2.1 nM | Stability [7]: Stable | EC50 [8]: 1.4 nM

— ChEMBL document CHEMBL3784921, “Mimicking of Arginine by Functionalized N(ω)-Carbamoylated Arginine As a New Broadly Applicable Approach to Labeled Bioactive Peptides: High Affinity Angiotensin, Neuropeptide Y, Neuropeptide FF, and Neurotensin Receptor Ligands As Examples” (J Med Chem, 2016)
